Data: ChEMBL document CHEMBL2407014, “Suberoylanilide hydroxamic acid, a histone deacetylase inhibitor, induces the production of anti-inflammatory cyclodepsipeptides from Beauveria felina” (J Nat Prod, 2013)
Starred links: 1 amine or outer side, 2 acyl side, 3 side chain; linkers in the order of their positions; H or OH if unused. Non-standard residues stand in square brackets, D forms with d. Residues, ends and D or L forms follow the SMILES beside them. ξ: configuration not given here. X1 = C[C@H]1CCN([*:1])[C@@H]1C(=O)[*:2]; X2 = CC1CCN([*:1])[C@@H]1C(=O)[*:2]; Hica(2S) = CC(C)C[C@H](O)C(=O)O; ξLac(3-iPr) = CC(C)CC(O)C(=O)O; NMeV = CN[C@H](C(=O)O)C(C)C; βAla = NCCC(=O)O

How the values were obtained:
[1] = Cytotoxicity against human neutrophils by LDH release assay; format: cell-based; conditions: neutrophil
[2] = Antiinflammatory activity in human neutrophils assessed as inhibition of FMLP-induced superoxide anion production treated 5 mins before FMLP addition measured after 10 mins; format: functional, cell-based; conditions: Neutrophil
Method in brief: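 Neutrophils from healthy adult donors' venous blood (dextran sedimentation, Ficoll centrifugation), with 0.5 mg/mL ferricytochrome c and 1 mM Ca²⁺, equilibrated 37 °C 2 min, compound 5 min, cytochalasin B (1 μg/mL) 3 min, then FMLP 100 nM for 10 min. SOD-inhibitable (100 U/mL) ferricytochrome c reduction read continuously at 550 nm; IC50 as 50% inhibition concentration.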

[3] = Antiinflammatory activity in human neutrophils assessed as inhibition of FMLP-induced elastase release treated 5 mins before FMLP addition; format: functional, cell-based; conditions: Neutrophil
Method in brief: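 Neutrophils (6 × 10⁵/mL) with MeO-Suc-Ala-Ala-Pro-Val-p-nitroanilide substrate (100 μM), equilibrated 37 °C 2 min, compound 5 min, then activated with FMLP (100 nM)/cytochalasin B (0.5 μg/mL). Absorbance at 405 nm monitored continuously; results as percentage of initial elastase rate; IC50 as concentration giving 50% inhibition.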

Compound | Activity [1] | IC50 [2] [µM] | IC50 [3] [µM]
CC(C)C[C@@H]1OC(=O)CCNC(=O)[C@H](C(C)C)N(C)C(=O)[C@H](C(C)C)NC(=O)[C@H](Cc2ccccc2)NC(=O)[C@@H]2CCCN2C1=O (cyclo(FV[NMeV][βAla][Hica(2S)]P)) | Non-toxic | 10 | 
CC(C)C[C@@H]1OC(=O)CCNC(=O)[C@H](C(C)C)N(C)C(=O)[C@H](C(C)C)NC(=O)[C@H](Cc2ccccc2)NC(=O)[C@@H]2[C@@H](C)CCN2C1=O (cyclo(FV[NMeV][βAla][Hica(2S)][X1])) | Non-toxic | 10.9 | 10
O=c1c(-c2ccc(O)cc2)coc2cc(O)cc(O)c12 [GENISTEIN] |  | 0.69 | 6.72
CC(C)CC1OC(=O)CCNC(=O)[C@H](C(C)C)N(C)C(=O)[C@H](C(C)C)N(C)C(=O)[C@H](Cc2ccccc2)NC(=O)[C@@H]2C(C)CCN2C1=O (stereo not given in full) [ISARIDIN C2] (cyclo(F[NMeV][NMeV][βAla][ξLac(3-iPr)][X2])) | Non-toxic | 10.1 | 12.1
CC(C)CC1OC(=O)CCNC(=O)[C@H](C(C)C)N(C)C(=O)[C@H](C(C)C)N(C)C(=O)[C@H](Cc2ccccc2)NC(=O)[C@@H]2CCCN2C1=O (stereo not given in full) [ISARIDIN E] (cyclo(F[NMeV][NMeV][βAla][ξLac(3-iPr)]P)) | Non-toxic | 12.2 | 12.8
CC[C@H](C)[C@@H]1NC(=O)[C@@H]2[C@@H](C)CCN2C(=O)[C@@H](CC(C)C)OC(=O)CCNC(=O)[C@H](C)N(C)C(=O)[C@H](C(C)C)N(C)C1=O [ROSEOCARDIN] | Non-toxic |  | 15.1
